Measurements as given in ChEMBL document CHEMBL4251559, “Design, synthesis, and evaluation of NDGA analogues as potential anti-ischemic stroke agents” (Eur J Med Chem, 2018).
Calls of active or inactive are those of the source. The calls are words filed in the database; no cut-off is given here.

Tests used:
[1] = target: T1, Nuclear factor erythroid 2-related factor 2 (Rattus norvegicus) (UniProt O54968); assay: Induction of Nrf2 translocation in nucleus of rat PC12 cells assessed as upregulation of HO-1 protein expression at 10 uM after 24 hrs by Western blot method; assay type: cell-based
T1 sequence (whole entry): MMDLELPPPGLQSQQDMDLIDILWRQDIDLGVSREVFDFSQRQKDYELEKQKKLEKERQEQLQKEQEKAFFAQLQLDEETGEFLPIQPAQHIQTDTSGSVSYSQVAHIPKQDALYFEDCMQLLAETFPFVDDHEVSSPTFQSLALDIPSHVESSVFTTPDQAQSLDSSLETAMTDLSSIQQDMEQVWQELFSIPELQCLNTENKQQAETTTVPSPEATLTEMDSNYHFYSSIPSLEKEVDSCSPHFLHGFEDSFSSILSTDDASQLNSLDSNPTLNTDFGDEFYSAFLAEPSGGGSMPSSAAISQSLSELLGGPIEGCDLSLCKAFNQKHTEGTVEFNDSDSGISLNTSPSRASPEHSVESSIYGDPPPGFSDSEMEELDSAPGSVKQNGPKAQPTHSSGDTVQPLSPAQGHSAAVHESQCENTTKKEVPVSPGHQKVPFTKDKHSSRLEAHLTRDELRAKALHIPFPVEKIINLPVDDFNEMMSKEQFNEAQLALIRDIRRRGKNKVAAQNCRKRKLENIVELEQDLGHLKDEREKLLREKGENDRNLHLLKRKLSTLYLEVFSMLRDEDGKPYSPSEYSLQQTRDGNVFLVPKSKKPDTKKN
Summary of the method: (§1)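 PC12 cells treated 24 h at 2.5, 5 or 10 µM; reference compounds at 10 µM. Lysed in ice-cold RIPA, run on 10% SDS-PAGE and transferred to PVDF. Probed with anti-HO-1 (1:300) and GAPDH (1:1000) overnight at 4 °C, then HRP anti-rabbit IgG 1 h. Mean ± SD, n = 3, one-way ANOVA with Tukey test.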

[2] = target: T1, Nuclear factor erythroid 2-related factor 2 (Rattus norvegicus); assay: Induction of Nrf2 translocation in nucleus of rat PC12 cells at 5 uM after 6 hrs by DAPI staining-based fluorescence microscopic method; assay type: cell-based
Summary of the method: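 PC12 cells on coverslips treated with 5 µM compound for 6 h. Fixed in 4% paraformaldehyde (20 min, 4 °C), permeabilised with 1% Triton X-100, blocked with 1% BSA. Anti-Nrf2 (1:300) overnight at 4 °C, then PE-labelled secondary (1:300) 1 h in the dark. DAPI counterstain, imaged by fluorescence microscopy.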

[3] = Antioxidant activity assessed as DPPH radical scavenging activity at 20 mg/ml after 30 mins; assay type: functional
Summary of the method: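 Samples were 20 mg/mL solutions in ethanol, mixed with 0.15 mM ethanolic DPPH (80 µL sample plus 120 µL DPPH). Mixtures were incubated 30 min at 25 °C and absorbance read at 517 nm. Ethanol plus DPPH served as the control. % scavenging = [1-(Ai-Aj)/Ac]×100. Run in triplicate.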

PC-12 [4] = assay: Cytoprotective activity against H2O2-induced damage in rat PC12 cells assessed as increase in cell viability at 5 uM preincubated for 1 hr followed by H2O2 challenge measured after 24 hrs by MTT assay; assay type: functional, cell-based
Summary of the method: (§2)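 PC12 cells at 5×10^3/well, attached overnight. Pretreated with 5 µM compound for 1 h or 24 h, then 400 µM H2O2 for 24 h. MTT (5 mg/mL) for 4 h at 37 °C, formazan dissolved in DMSO, OD read at 490 nm. Viability given as % of untreated control.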

PC-12 [5] = assay: Cytotoxicity against rat PC12 cells assessed as decrease in cell viability at 5 uM after 72 hrs by MTT assay; assay type: cell-based; settings: pc-12, 72 h
Summary of the method: (§3)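 PC12 cells at 5×10^3/well, attached overnight. Exposed to 5 µM compound for 24 h or 72 h without H2O2. MTT 4 h at 37 °C, formazan dissolved in DMSO, OD 490 nm. Viability as % of untreated control.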

PC-12 [6] = assay: Cytoprotective activity against H2O2-induced damage in rat PC12 cells assessed as increase in cell viability at 5 uM preincubated for 24 hrs followed by H2O2 challenge measured after 24 hrs by MTT assay; assay type: functional, cell-based; summary of the method: as §2
PC-12 [7] = assay: Cytotoxicity against rat PC12 cells assessed as decrease in cell viability at 5 uM after 24 hrs by MTT assay; assay type: cell-based; settings: pc-12, 24 h; summary of the method: as §3
[8] = target: T1, Nuclear factor erythroid 2-related factor 2 (Rattus norvegicus); assay: Induction of Nrf2 translocation in nucleus of rat PC12 cells assessed as upregulation of HO-1 protein expression after 24 hrs by Western blot method; assay type: cell-based; summary of the method: as §1
PC-12 [9] = assay: Cytoprotective activity against H2O2-induced damage in rat PC12 cells assessed as decrease in ROS accumulation at 5 uM preincubated for 1 to 24 hrs followed by H2O2 challenge measured after 3 hrs by DCFH-DA dye-based flow cytometric method; assay type: functional, cell-based
Summary of the method: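 PC12 cells seeded at 3 × 10^5/mL and attached overnight. Pre-incubated 1 h or 24 h with 5 µM compound, then H2O2 for 3 h. Loaded with DCFH-DA at 37 °C for 30 min, detached enzymatically, washed in PBS, filtered and analysed by flow cytometry. Mean ± SD, n = 3.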

Rattus norvegicus [10] = assay: Antiischemic stroke activity in Sprague-Dawley rat middle cerebral artery occlusion-induced ischemia-reperfusion injury model assessed as decrease in infarct size at 0.2 mg/kg, icv as nanoparticle measured after 72 hrs by TTC staining-based assay; assay type: functional, organism-based
Summary of the method: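 Male Sprague-Dawley rats (250-280 g), n = 7 per group. Nanoparticle-loaded drug (0.2 mg/kg) or isovolumetric saline or vehicle (polymer:DMSO:distilled water 50 mg:1 mL:3 mL) given by intracerebroventricular injection 2 h before MCAO. Filament occlusion for 2 h, then 72 h reperfusion. Brain slices stained with TTC at 37 °C for 30 min, photographed, and infarct area quantified by image analysis.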

[11] = target: T1, Nuclear factor erythroid 2-related factor 2 (Rattus norvegicus); assay: Induction of Nrf2 translocation in nucleus of rat PC12 cells assessed as upregulation of HO-1 protein expression at 5 uM after 24 hrs by Western blot method
Rattus norvegicus [12] = assay: Antiischemic stroke activity in Sprague-Dawley rat middle cerebral artery occlusion-induced ischemia-reperfusion injury model assessed as decrease in neurological score at 0.2 mg/kg, icv as nanoparticle measured after 72 hrs by Longa's method; assay type: functional, organism-based
Summary of the method: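 Male Sprague-Dawley rats (250-280 g), n = 7 per group. Intracerebroventricular injection of nanoparticle formulation 0.2 mg/kg 2 h before MCAO. Vehicle was polymer:DMSO:distilled water (50 mg:1 mL:3 mL). Intraluminal thread (about 1.8 cm) via ECA, 2 h occlusion, then 72 h reperfusion. Neurological deficit scored at 72 h on Longa's 0–4 scale. Mean ± SD, n ≥ 6.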

PC-12 [13] = assay: Cytoprotective activity against H2O2-induced damage in rat PC12 cells assessed as decrease in MDA levels preincubated for 1 to 24 hrs followed by H2O2 challenge measured after 16 hrs; assay type: functional, cell-based
Summary of the method: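 PC12 cells in DMEM with 10% FBS at 37 °C, 5% CO2. Pre-incubated 1 h or 24 h with compound (2.5, 5, 7.5 µM; reference compounds 5 µM), then exposed to 700 µM H2O2 for 16 h. Supernatant taken after centrifugation at 1600 × g for 10 min at 4 °C, and MDA measured with a kit. Mean ± SD, n = 3, one-way ANOVA with Tukey test.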

PC-12 [14] = assay: Cytoprotective activity against H2O2-induced damage in rat PC12 cells assessed as increase in cell viability preincubated for 1 to 24 hrs followed by H2O2 challenge measured after 24 hrs by MTT assay; assay type: functional, cell-based
Summary of the method: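 PC12 cells at 5×10^3/well, attached overnight. Pretreated 1 h or 24 h at 2.5, 5 or 7.5 µM, then 400 µM H2O2 for 24 h. MTT 4 h at 37 °C, DMSO solubilisation, OD 490 nm. Viability as % of control. Mean ± SD, n = 3, one-way ANOVA with Tukey test.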

Row | SMILES | Activity [3] | Activity (PC-12 [4]) | further results
1 | C[C@H](Cc1ccc(O)c(O)c1)[C@@H](C)Cc1ccc(O)c(O)c1 | Active | Active | Activity [1]: Active; Activity [2]: Active
2 | O=C1/C(=C/c2ccc(O)c(O)c2)COC/C1=C\c1ccc(O)c(O)c1 | Active | Active | Activity (PC-12 [5]): Toxic; Activity (PC-12 [6]): Active; Activity (PC-12 [7]): Non-Toxic
3 | O=C1C(=Cc2ccc(O)c(O)c2)CCC/C1=C\c1ccc(O)c(O)c1 | Active | Active | 
4 | O=C1/C(=C/c2ccc(O)c(O)c2)CSC/C1=C\c1ccc(O)c(O)c1 | Active | Active | 
5 | O=C1C(=Cc2ccc(O)c(O)c2)CC/C1=C\c1ccc(O)c(O)c1 | Active | Active | Activity [8]: Dose-dependent effect; Activity (PC-12 [9]): Active; Activity [2]: Active; Activity (Rattus norvegicus [10]): Active; Activity (PC-12 [5]): Toxic; Activity (PC-12 [6]): Active; Activity [11]: inactive; Activity (Rattus norvegicus [12]): Active; Activity (PC-12 [13]): Dose-dependent effect; Activity (PC-12 [7]): Non-Toxic; Activity (PC-12 [14]): Dose-dependent effect
6 | CCCN1C/C(=C\c2ccc(O)c(O)c2)C(=O)/C(=C/c2ccc(O)c(O)c2)C1 | Active | Active | 
7 | O=C1/C(=C/c2ccc(O)c(O)c2)CN(CCc2ccccc2)C/C1=C\c1ccc(O)c(O)c1 | Active | Active | 
8 | O=C1/C(=C/c2ccc(O)c(O)c2)CN(C2CC2)C/C1=C\c1ccc(O)c(O)c1 | Active | Active | 
9 | CCOC(=O)N1C/C(=C\c2ccc(O)c(O)c2)C(=O)/C(=C/c2ccc(O)c(O)c2)C1 | Active | Active | 
10 | O=C1/C(=C/c2ccc(O)c(O)c2)CN(Cc2ccccc2)C/C1=C\c1ccc(O)c(O)c1 | Active | Active | 
11 | CN1C/C(=C\c2ccc(O)c(O)c2)C(=O)/C(=C/c2ccc(O)c(O)c2)C1 | Active | Active | 
12 | CC(C)(C)c1cc(O)ccc1O |  |  | Activity [1]: Active; Activity [2]: Active
13 | O=C1/C(=C/c2ccc(O)c(O)c2)CNC/C1=C\c1ccc(O)c(O)c1 | Active | Active | Activity (PC-12 [5]): Toxic; Activity (PC-12 [6]): Active; Activity (PC-12 [7]): Non-Toxic
14 | CC1=NN(c2ccccc2)C(=O)C1 |  |  | Activity (Rattus norvegicus [10]): Active; Activity (Rattus norvegicus [12]): Active
15 | O=C1/C(=C/c2ccc(O)c(O)c2)CN(C(=O)OCc2ccccc2)C/C1=C\c1ccc(O)c(O)c1 | Active | Active | 
